Laboratory results taken from ChEMBL document CHEMBL1126168, “Benzazepinone calcium channel blockers. 3. Synthesis and structure-activity studies of 3-alkylbenzazepinones” (J Med Chem, 1992).

Columns and labels:
[1] = In vivo evaluation for the percentage decrease in blood pressure at 135 umol/kg administered through oral route in spontaneously hypertensive rats and observed for 12-18 h; format: functional, Rattus norvegicus
Summary of the method: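 Spontaneously hypertensive rats, n = 5, dosed orally at 135 μmol/kg; blood pressure followed and reported as percent decrease over the 0-6, 6-12 and 12-18 h intervals after dosing.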

[2] = In vivo evaluation for the percentage decrease in blood pressure at 45 umol/kg administered through oral route in spontaneously hypertensive rats and observed for 0-6 h
[3] = In vivo evaluation for the percentage decrease in blood pressure at 45 umol/kg administered through oral route in spontaneously hypertensive rats and observed for 6-12 h
[4] = (§1) In vitro inhibition [3H]diltiazem binding to calcium channels in isolated guinea pig skeletal muscle microsomal preparations; format: microsomes, Cavia porcellus, Muscle tissue, Microsome
[5] = species on record: Oryctolagus cuniculus; assay: In vitro evaluation for the vasorelaxant effects in circumferential strips of potassium-depolarized rabbit aorta. (IC50 in rabbit aorta strips contracted with KCl); format: functional
[6] = In vivo evaluation for the percentage decrease in blood pressure at 45 umol/kg administered through oral route in spontaneously hypertensive rats and observed for 12-18 h
[7] = species on record: Cavia porcellus; assay: as §1; format: microsomes; details: Muscle tissue, Microsome, concentration not given here

| Compound | Decrease [1] [%] | Decrease [2] [%] | Decrease [3] [%] | Kd [4] [nM] | IC50 [5] [nM] | Decrease [6] [%] | inhibition [7] [%] |
| --- | --- | --- | --- | --- | --- | --- | --- |
| COc1ccc([C@@H]2Cc3c(cccc3C(F)(F)F)N(CCN(C)C)C(=O)[C@@H]2Cc2ccccc2)cc1 | 6 | 14 | 8 | – | – | – | – |
| COc1ccc([C@@H]2Cc3cc(Cl)ccc3N(CCN(C)C)C(=O)[C@@H]2C)cc1 | 11 | 12 | 13 | 670 | 150 | – | – |
| CCC[C@H]1C(=O)N(CCN(C)C)c2ccccc2C[C@H]1c1ccc(OC)cc1.Cl | 12 | 10 | 11 | 250 | – | – | – |
| C=CC[C@H]1C(=O)N(CCN(C)C)c2cccc(C(F)(F)F)c2C[C@H]1c1ccc(OC)cc1.Cl (relative stereo) | 27 | 33 | 32 | – | 77 | – | – |
| C=CCC1C(=O)N(CCN(C)C)c2cccc(C(F)(F)F)c2CC1c1ccc(OC)cc1.Cl (centres undefined) | – | 24 | 27 | – | 100 | 29 | – |
| COc1ccc([C@@H]2Sc3cc(Cl)ccc3N(CCN(C)C)C(=O)[C@@H]2OC(C)=O)cc1 [CLENTIAZEM] | – | 29 | 16 | – | 100 | 22 | – |
| CC[C@H]1C(=O)N(CCN(C)C)c2cccc(C(F)(F)F)c2C[C@H]1c1ccc(OC)cc1.Cl | 15 | 24 | 19 | – | – | – | – |
| COc1ccc([C@@H]2Cc3ccccc3N(CCN(C)C)C(=O)[C@@H]2C)cc1.Cl | 8 | 6 | 4 | – | 1100 | – | – |
| COc1ccc([C@@H]2Cc3c(cccc3C(F)(F)F)N(CCN(C)C)C(=O)[C@H]2C)cc1 | – | 24 | 23 | – | – | 17 | – |
| COc1ccc([C@@H]2Cc3c(ccc(Br)c3OC)N(CCN(C)C)C(=O)[C@@H]2C)cc1.Cl | 14 | 9 | 12 | 120 | 90 | – | – |
| CC[C@H]1C(=O)N(CCN(C)C)c2cccc(Cl)c2C[C@H]1c1ccc(OC)cc1 | – | 14 | 18 | – | 80 | 7 | – |
| COc1ccc([C@@H]2Cc3c(OC)cccc3N(CCN(C)C)C(=O)[C@@H]2C)cc1.Cl | 8 | 7 | 10 | 400 | – | – | – |
| C=CC[C@H]1C(=O)N(CCN(C)C)c2ccc(Cl)cc2C[C@H]1c1ccc(OC)cc1 | 25 | 23 | 23 | 5040 | 160 | – | – |
| CC[C@H]1C(=O)N(CCN(C)C)c2ccc(Cl)cc2C[C@H]1c1ccc(OC)cc1 | 21 | 20 | 22 | – | 280 | – | – |
| COc1ccc([C@@H]2Cc3c(cccc3C(F)(F)F)N(CCN(C)C)C(=O)[C@@H]2OC(C)=O)cc1 | – | 17 | 12 | – | – | 12 | – |
| C=CC[C@H]1C(=O)N(CCN(C)C)c2ccc(C(F)(F)F)cc2C[C@H]1c1ccc(OC)cc1.Cl | – | 23 | 28 | – | 240 | 30 | – |
| COc1ccc([C@@H]2Cc3c(ccc(SC)c3OC)N(CCN(C)C)C(=O)[C@@H]2C)cc1.Cl | 14 | 18 | 15 | – | 70 | – | – |
| CCC[C@H]1C(=O)N(CCN(C)C)c2cccc(C(F)(F)F)c2C[C@H]1c1ccc(OC)cc1.Cl | – | 14 | 19 | – | – | 24 | – |
| C=CC[C@H]1C(=O)N(CCN(C)C)c2ccccc2C[C@H]1c1ccc(OC)cc1.Cl | 18 | 25 | 23 | – | – | – | – |
| CCC[C@H]1C(=O)N(CCN(C)C)c2ccc(C(F)(F)F)cc2C[C@H]1c1ccc(OC)cc1.Cl | 8 | 6 | 5 | – | 1200 | – | – |
| COc1ccc([C@@H]2Cc3c(cccc3C(F)(F)F)N(CCN(C)C)C(=O)[C@@H]2C)cc1 | 22 | 28 | 22 | – | 80 | – | 90 |
| COc1ccc([C@@H]2Cc3c(cccc3C(F)(F)F)N(CCN(C)C)C(=O)[C@H]2C)cc1.Cl | 8 | 12 | 9 | – | – | – | – |
| COc1ccc([C@@H]2Cc3cc(C(F)(F)F)ccc3N(CCN(C)C)C(=O)[C@@H]2C)cc1.Cl | 25 | 23 | 23 | – | 1230 | – | – |
